Assay results from article PMC9177108 (The Oncologist, 2022).

What was measured:
FGFR = conditions: AL3810 compared with sorafenib; cited from earlier work
Plasma pharmacokinetics = assay type: in vivo, human; conditions: for AUC(0-t) / AUC / Vd/F / half-life / k el / Cmax / concentration at 15 day / MRT: human, plasma, 10 mg; for AUC: AUCss; for Vd/F: V z/F; for Cmax: C max; for concentration at 15 day: Css; for Css, max, Mean ± SD: C1D15, 10 mg p.o.
Procedure, shortened: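 Test compound was given at 10 mg orally, either continuously daily or 3 weeks on/1 week off. Plasma PK was sampled on cycle 1 day 1 after a single dose for Tmax, Cmax, AUC0-24h, AUC0-t, AUC0-∞, λz, t1/2, CL/F, Vz/F, %AUCex and MRT. After multiple doses, steady-state parameters were Css max/min/avg, Tss,max, AUCss, CLss/F, Vss/F, %Fluctuation and accumulation ratios. […]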

[1] = test system: patients with recurrent and metastatic nasopharyngeal carcinoma (RM-NPC); assay: Safety and tolerability; assay type: in vivo, human; conditions: all patients, both arms
Procedure, shortened: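 Safety was the primary endpoint, assessed separately in two randomised arms of pretreated RM-NPC patients given test compound 10 mg orally: daily on a 4-week cycle, or 3 weeks on/1 week off. Adverse events were graded by CTCAE version 4.03. The safety set comprised patients who took at least one dose. TEAEs and TRAEs, including those leading to dose reduction, interruption or discontinuation, were tabulated per arm.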

[2] = oral, GeoMean(%CVb), single dose, C1D1, continuous arm (n = 5)
[3] = oral, GeoMean(%CVb), single dose, C1D1, intermittent arm (n = 4)
[4] = multiple dose, C1D15, continuous arm (n=5)
[5] = multiple dose, C1D15, intermittent arm (n=4)
[6] = single dose, C1D1, continuous arm (n = 5)
[7] = single dose, C1D1, intermittent arm (n = 4)

For `CNC(=O)c1cccc2cc(Oc3ccnc4cc(OCC5(N)CC5)c(OC)cc34)ccc12` [Lucitanib], the “potency against FGFR” value (FGFR) is listed as “more potent”, the “time at which steady state is reached (trough levels)” value (Plasma pharmacokinetics; 10 mg p.o. once daily) is listed as at most 15 days and the AUC(0-t) (Plasma pharmacokinetics; AUC0-t, GeoMean(%CVb), single dose, C1D1, continuous arm (n = 5)) is listed as 2370 ng·h/mL. It also gave an AUC(0-t) (Plasma pharmacokinetics; AUC0-t, GeoMean(%CVb), single dose, C1D1, intermittent arm (n = 4)) of 2720 ng·h/mL, an AUC (Plasma pharmacokinetics; GeoMean(%CVb), multiple dose, C1D15, continuous arm (n=5)) of 6170 ng·h/mL and an AUC (Plasma pharmacokinetics; GeoMean(%CVb), multiple dose, C1D15, intermittent arm (n=4)) of 9160 ng·h/mL. It also gave an AUC (Plasma pharmacokinetics; Mean ± SD, multiple dose, C1D15, continuous arm (n=5)) of 6670 ± 2630 ng·h/mL, an AUC (Plasma pharmacokinetics; Mean ± SD, multiple dose, C1D15, intermittent arm (n=4)) of 9680 ± 3710 ng·h/mL and a Vd/F (Plasma pharmacokinetics; GeoMean(%CVb), single dose, C1D1, continuous arm (n = 5)) of 68 L. For the same molecule, the Vd/F (Plasma pharmacokinetics; GeoMean(%CVb), single dose, C1D1, intermittent arm (n = 4)) was 58.1 L, the Vd/F (Plasma pharmacokinetics; Mean ± SD, single dose, C1D1, continuous arm (n = 5)) was 75.2 ± 40.2 L and the Vd/F (Plasma pharmacokinetics; Mean ± SD, single dose, C1D1, intermittent arm (n = 4)) was 60.8 ± 19.8 L. The half-life (Plasma pharmacokinetics; t 1/2, GeoMean(%CVb), single dose, C1D1, continuous arm (n = 5)) was 21.9 h, the half-life (Plasma pharmacokinetics; t 1/2, GeoMean(%CVb), single dose, C1D1, intermittent arm (n = 4)) was 22.1 h and the half-life (Plasma pharmacokinetics; t 1/2, Mean ± SD, single dose, C1D1, continuous arm (n = 5)) was 23.8 ± 11.8 h. The half-life (Plasma pharmacokinetics; t 1/2, Mean ± SD, single dose, C1D1, intermittent arm (n = 4)) was 24.8 ± 15.5 h, the k el (Plasma pharmacokinetics; λ z, GeoMean(%CVb), single dose, C1D1, continuous arm (n = 5)) was 8.33e-06 s⁻¹ and the k el (Plasma pharmacokinetics; λ z, GeoMean(%CVb), single dose, C1D1, intermittent arm (n = 4)) was 8.33e-06 s⁻¹. The k el (Plasma pharmacokinetics; λ z, Mean ± SD, single dose, C1D1, continuous arm (n = 5)) was 8.33e-06 s⁻¹, the k el (Plasma pharmacokinetics; λ z, Mean ± SD, single dose, C1D1, intermittent arm (n = 4)) was 8.33e-06 s⁻¹ and the k el (Plasma pharmacokinetics; λz, Mean ± SD, multiple dose, C1D15, continuous arm (n=5)) was 5.56e-06 s⁻¹. It also gave a k el (Plasma pharmacokinetics; λz, Mean ± SD, multiple dose, C1D15, intermittent arm (n=4)) of 5.56e-06 s⁻¹, an AUC(0-t) (Plasma pharmacokinetics; oral, AUC0-24h, GeoMean(%CVb), single dose, C1D1, continuous arm (n = 5)) of 2410 ng·h/mL and an AUC(0-t) (Plasma pharmacokinetics; oral, AUC0-24h, GeoMean(%CVb), single dose, C1D1, intermittent arm (n = 4)) of 2770 ng·h/mL. The AUC(0-t) (Plasma pharmacokinetics; oral, AUC0-24h, Mean ± SD, single dose, C1D1, continuous arm (n = 5)) was 2560 ± 858 ng·h/mL, the AUC(0-t) (Plasma pharmacokinetics; oral, AUC0-24h, Mean ± SD, single dose, C1D1, intermittent arm (n = 4)) was 3110 ± 1890 ng·h/mL and the AUC(0-t) (Plasma pharmacokinetics; oral, AUC0-t, Mean ± SD, single dose, C1D1, continuous arm (n = 5)) was 2510 ± 834 ng·h/mL. For the same molecule, the AUC(0-t) (Plasma pharmacokinetics; oral, AUC0-t, Mean ± SD, single dose, C1D1, intermittent arm (n = 4)) was 3030 ± 1750 ng·h/mL, the Cmax (Plasma pharmacokinetics; [2]) was 261 ng/mL and the Cmax (Plasma pharmacokinetics; [3]) was 228 ng/mL. It also gave a concentration at 15 day (Plasma pharmacokinetics; oral, avg, GeoMean(%CVb), multiple dose, C1D15, continuous arm (n=5)) of 257 ng/mL, a concentration at 15 day (Plasma pharmacokinetics; oral, avg, GeoMean(%CVb), multiple dose, C1D15, intermittent arm (n=4)) of 382 ng/mL and a concentration at 15 day (Plasma pharmacokinetics; oral, avg, Mean ± SD, multiple dose, C1D15, continuous arm (n=5)) of 278 ± 110 ng/mL. For the same molecule, the concentration at 15 day (Plasma pharmacokinetics; oral, avg, Mean ± SD, multiple dose, C1D15, intermittent arm (n=4)) was 403 ± 155 ng/mL, the concentration at 15 day (Plasma pharmacokinetics; oral, min, GeoMean(%CVb), multiple dose, C1D15, continuous arm (n=5)) was 176 ng/mL and the concentration at 15 day (Plasma pharmacokinetics; oral, min, GeoMean(%CVb), multiple dose, C1D15, intermittent arm (n=4)) was 284 ng/mL. It also gave a concentration at 15 day (Plasma pharmacokinetics; oral, min, Mean ± SD, multiple dose, C1D15, continuous arm (n=5)) of 203 ± 93.5 ng/mL, a concentration at 15 day (Plasma pharmacokinetics; oral, min, Mean ± SD, multiple dose, C1D15, intermittent arm (n=4)) of 303 ± 118 ng/mL and an MRT (Plasma pharmacokinetics; [2]) of 32.2 h. The MRT (Plasma pharmacokinetics; [3]) was 32.6 h, the MRT (Plasma pharmacokinetics; oral, Mean ± SD, single dose, C1D1, continuous arm (n = 5)) was 34.2 ± 14.3 h and the MRT (Plasma pharmacokinetics; oral, Mean ± SD, single dose, C1D1, intermittent arm (n = 4)) was 36.3 ± 21.6 h. The k el (Plasma pharmacokinetics; oral, λz, GeoMean(%CVb), multiple dose, C1D15, continuous arm (n=5)) was 2.78e-06 s⁻¹, the k el (Plasma pharmacokinetics; oral, λz, GeoMean(%CVb), multiple dose, C1D15, intermittent arm (n=4)) was 5.56e-06 s⁻¹ and the “Css, max, Mean ± SD” value (Plasma pharmacokinetics; multiple dose, continuous arm (n=5)) was 482.80 ± 271.81 ng/mL. For the same molecule, the “Css, max, Mean ± SD” value (Plasma pharmacokinetics; multiple dose, intermittent arm (n=4)) was 608.50 ± 169.48 ng/mL, the “%Fluctuation, GeoMean(%CVb)” value (Plasma pharmacokinetics; [4]) was 90.75(63.71) % and the “%Fluctuation, Mean ± SD” value (Plasma pharmacokinetics; [4]) was 104.26 ± 61.47%. For the same molecule, the “CLss/F, GeoMean(%CVb)” value (Plasma pharmacokinetics; [4]) was 1.62(49.01) L/hour, the “CLss/F, Mean ± SD” value (Plasma pharmacokinetics; [4]) was 1.78 ± 0.93 L/h and the “Css, max, GeoMean(%CVb)” value (Plasma pharmacokinetics; [4]) was 435.78(50.87) ng/mL. For the same molecule, the “R ac, AUC (accumulation ratio based on AUC), Mean ± SD” value (Plasma pharmacokinetics; [4]) was 2.62 ± 0.55, the “R ac, Cmax (accumulation ratio based on Cmax), Mean ± SD” value (Plasma pharmacokinetics; [4]) was 1.98 ± 1.20 and the “Tss, max, Median” value (Plasma pharmacokinetics; [4]) was 2.97 h. The “%Fluctuation, GeoMean(%CVb)” value (Plasma pharmacokinetics; [5]) was 79.03(27.10) %, the “%Fluctuation, Mean ± SD” value (Plasma pharmacokinetics; [5]) was 81.15 ± 21.54% and the “CLss/F, GeoMean(%CVb)” value (Plasma pharmacokinetics; [5]) was 1.09(40.16) L/hour. For the same molecule, the “CLss/F, Mean ± SD” value (Plasma pharmacokinetics; [5]) was 1.15 ± 0.45 L/h, the “Css, max, GeoMean(%CVb)” value (Plasma pharmacokinetics; [5]) was 590.42(29.26) ng/mL and the “R ac, AUC (accumulation ratio based on AUC), Mean ± SD” value (Plasma pharmacokinetics; [5]) was 3.38 ± 0.84. The “R ac, Cmax (accumulation ratio based on Cmax), Mean ± SD” value (Plasma pharmacokinetics; [5]) was 2.67 ± 0.69, the “Tss, max, Median” value (Plasma pharmacokinetics; [5]) was 1.98 h and the “%AUCex, GeoMean(%CVb)” value (Plasma pharmacokinetics; [6]) was 47.22(22.24) %. The “%AUCex, Mean ± SD” value (Plasma pharmacokinetics; [6]) was 48.16 ± 10.87%, the “CL/F, GeoMean(%CVb)” value (Plasma pharmacokinetics; [6]) was 2.15(57.72) L/hour and the “CL/F, Mean ± SD” value (Plasma pharmacokinetics; [6]) was 2.44 ± 1.5048 L/h. The “%AUCex, GeoMean(%CVb)” value (Plasma pharmacokinetics; [7]) was 46.33(29.69) %, the “%AUCex, Mean ± SD” value (Plasma pharmacokinetics; [7]) was 47.96 ± 15.75% and the “CL/F, GeoMean(%CVb)” value (Plasma pharmacokinetics; [7]) was 1.83(105.30) L/hour. The “CL/F, Mean ± SD” value (Plasma pharmacokinetics; [7]) was 2.24 ± 1.21 L/h, the “exposure (Cmax, AUC0-24h) at steady state relative to day 1” value (Plasma pharmacokinetics; steady state vs day 1, 10 mg p.o.) was “two to three times” and the “patients with at least one TEAE” value [1] was “All patients”.
